Experiments:
[1] = biological target: T1, DNA polymerase lambda (Homo sapiens, UniProt Q9UGP5); assay: Inhibition of human DNA polymerase lambda
T1 sequence (Q9UGP5 whole entry): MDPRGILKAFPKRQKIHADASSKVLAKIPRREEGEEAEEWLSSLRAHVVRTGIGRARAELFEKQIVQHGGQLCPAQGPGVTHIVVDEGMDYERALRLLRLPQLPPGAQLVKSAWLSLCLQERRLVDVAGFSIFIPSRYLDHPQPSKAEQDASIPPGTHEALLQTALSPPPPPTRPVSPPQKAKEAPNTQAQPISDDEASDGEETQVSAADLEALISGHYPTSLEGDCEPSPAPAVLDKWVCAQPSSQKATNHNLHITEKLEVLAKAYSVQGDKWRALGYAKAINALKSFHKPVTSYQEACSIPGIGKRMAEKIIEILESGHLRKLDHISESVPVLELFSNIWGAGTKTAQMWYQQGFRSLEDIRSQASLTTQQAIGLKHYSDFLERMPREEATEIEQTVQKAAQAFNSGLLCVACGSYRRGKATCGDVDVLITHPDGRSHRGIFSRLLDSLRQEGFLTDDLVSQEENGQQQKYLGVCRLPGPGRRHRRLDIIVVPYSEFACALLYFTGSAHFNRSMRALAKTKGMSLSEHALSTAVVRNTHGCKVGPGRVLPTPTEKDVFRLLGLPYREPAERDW
Outline: (§1)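 Dose-response was run on 0.05 U of full-length (residues 1–575), del-1 (133–575) or del-2 (245–575) human pol λ. Compound in DMSO was preincubated 10 min at 0 °C, then the reaction ran 60 min at 37 °C with poly(dA)/oligo(dT)12-18 and dTTP. Activity relative to the no-compound control; means ± SEM of three independent experiments.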

[2] = Inhibition of human N terminal deleted DNA polymerase lambda Del-1 mutant; outline: as §1
[3] = Inhibition of human N terminal deleted DNA polymerase lambda Del-2 mutant; outline: as §1
[4] = biological target: DNA polymerase beta (Homo sapiens, UniProt P06746); assay: Inhibition of human DNA polymerase beta

Q: Which results are given for `C/C(=C\CC[C@H](C)C(=O)O)[C@H]1CC[C@H](C(=O)O)CC1` [HYMENOIC ACID]?
A: IC50 [1]: 91.7 µM; IC50 [2]: > 200 µM; IC50 [3]: > 200 µM; IC50 [4]: > 200 µM
